# Compound activity from PubChem.
# FXIa inh 1536 – factor XIa (human) inhibition. hit rate 0.14% among 220,000. P03951. purified FXIa, Boc-Glu-Ala-Arg-AMC fluorogenic substrate. inhibition, % at 5 µM;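 active means inhibition of at least 40%; inactive means inhibition below 40%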;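 further: fluorescence of freed AMC excited at 355 nm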
# Target sequence (P03951 19-387 limits assumed): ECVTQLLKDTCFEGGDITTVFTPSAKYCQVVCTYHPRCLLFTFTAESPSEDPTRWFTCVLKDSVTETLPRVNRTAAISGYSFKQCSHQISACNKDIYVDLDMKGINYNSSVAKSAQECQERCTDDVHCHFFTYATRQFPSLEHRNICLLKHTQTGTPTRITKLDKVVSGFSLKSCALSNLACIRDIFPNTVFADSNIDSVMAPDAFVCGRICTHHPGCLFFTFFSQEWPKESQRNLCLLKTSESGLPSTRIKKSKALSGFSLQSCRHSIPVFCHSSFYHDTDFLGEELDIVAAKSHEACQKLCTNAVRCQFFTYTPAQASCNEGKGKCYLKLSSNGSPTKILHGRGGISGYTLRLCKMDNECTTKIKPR
# Target sequence (P03951 388-625 limits assumed): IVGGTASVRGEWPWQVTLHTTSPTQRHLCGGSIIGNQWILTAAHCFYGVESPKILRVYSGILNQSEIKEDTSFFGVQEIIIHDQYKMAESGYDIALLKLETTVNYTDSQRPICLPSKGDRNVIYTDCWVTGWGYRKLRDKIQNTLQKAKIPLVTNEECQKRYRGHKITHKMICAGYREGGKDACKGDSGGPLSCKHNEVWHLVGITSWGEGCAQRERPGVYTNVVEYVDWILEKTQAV
# KLK5 inh – inhibitors of human kallikrein 5. inhibition, % at 5 µM. hit rate 0.59% among 210,000. recombinant hK5, fluorogenic AMC substrate cleavage. Q9Y337;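 active means inhibition of 40% or more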
# thrombin 1536 – inhibitors of human thrombin; hit rate 0.26% among 220,000; alpha-thrombin, Boc-VPR-AMC fluorogenic substrate cleavage; P00734; AID 1046; inhibition, % at 5 µM;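 active means inhibition at or above 40%; inactive means inhibition below 40%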
#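 System – human alpha-thrombin protein · Reagent – Boc-VPR-AMC substrate, 15 µM final · Compound – 5 µM single dose in 0.2% DMSO · Schedule – reaction at room temperature · Technique – AMC fluorescence at 355 nm excitation and 460 nm emission · Read-out basis – % inhibition relative to enzyme controls and enzyme-free blanks · Control set – no-compound enzyme wells and no-enzyme blanks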
# FXIIa inh 1536 – factor XIIa (human) inhibition; P00748; purified FXIIa, Boc-QGR-AMC fluorogenic substrate, 2 h; inhibition, % at 5 µM; hit rate 0.3% among 220,000; in the data active means inhibition above about 40%
# Platelet DG rel – platelet dense granule release activity; human platelet-rich plasma, SFLLRN dense granule ATP release, luminescence; inhibition, %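 (compounds screened at 7.5 µM in platelet-rich plasma)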; hit rate 0.22% among 300,000; AID 1663;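 active means mean replicate score, as percent of positive control, at or above 50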
# Wee1 stabilizer – blocks degradation of human Wee1 kinase. hit rate 1.2% among 220,000. HeLa Luc-Wee1K328M stability, luciferase luminescence; 100% = proteasome inhibitor MG132 effect. reporter increase, % at 5 µM. P30291;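 active means activation above the mean of all tested compounds plus 3 SD, set per screening run, cut at about 8.8% in these data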;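 further: cells exposed to compound for 20 h before luminescence read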
# Numbers stand for hits; . = inactive; / = no result given. Compounds with a hit are over-represented: about 1.8% of the library has one in this group of screens.
SMILES,FXIa inh 1536,KLK5 inh,thrombin 1536,FXIIa inh 1536,Platelet DG rel,Wee1 stabilizer
COc1ccc(-c2ccc(C#N)c(SCC(=O)NCCc3ccccc3)n2)cc1OC,.,.,56,.,.,.
Cc1cc(/C=C\c2ccccc2)nc2ccccc12,.,49.5,.,.,.,.
O=C(/C=C/Nc1ccccc1F)c1ccc(Br)cc1,.,.,.,.,.,.
Cn1c(=O)c2c(nc(N3CCN(c4ccccc4)CC3)n2CCCc2ccccc2)n(C)c1=O,.,.,.,.,.,.
COc1ccc2[nH]c3c(NCCCN4CCCC4=O)ncnc3c2c1,.,54.2,.,.,.,.
CCc1ccc(C(=O)COC(=O)CNC(=O)c2ccco2)cc1,.,.,.,.,51,.
CC(C)(C)OC(=O)N[C@@H](Cc1ccccc1)c1nnc(S(=O)(=O)Cc2ccccc2)o1,.,.,.,.,/,.
O=C(C/C=N\OCc1ccc([N+](=O)[O-])cc1)Nc1ccc(F)cc1F,.,.,.,.,.,.
CCc1nnc(NS(=O)(=O)c2ccc(NC(=O)c3ccccc3O)cc2)s1,/,/,/,/,.,/
O=C(NCCCN1CCCC1)c1ccc2c(Cl)c3c(nc2c1)CCCC3,.,.,.,41,.,.
Cc1ccc(NCC(=O)Nc2cccc(F)c2)cc1S(=O)(=O)N1CCCCCC1,/,/,/,/,.,/
Cc1cc(C(=O)COC(=O)c2cccnc2Cl)c(C)n1-c1c(C)n(C)n(-c2ccccc2)c1=O,.,.,.,.,.,.
Cc1nc2sc(-c3ccccc3)cc2c(=O)n1N,.,.,.,.,79.7,.
Cc1ccc(S(=O)(=O)N(CC(=O)NCCC2=CCCCC2)Cc2ccccc2)cc1,.,.,.,42,.,.
CCOC(=O)c1c(-c2ccc(C)cc2)csc1NC(=O)CCN1CCOCC1,.,.,42,.,.,.
COc1ccc(CNc2nc(-c3cccnc3)nn2C(C)=O)cc1,.,.,99.2,.,.,.
O=S(=O)(N1CCCCC1)N1CCN(c2ccccc2F)CC1,.,.,.,47.7,.,.
Cc1ccc(CN2CC34C=CC(O3)C(C(=O)NCc3ccco3)C4C2=O)cc1 (stereo not drawn),.,156,.,.,.,.
N=c1n(CC(=O)c2ccc(Br)s2)c2ccccc2n1Cc1ccccc1,.,.,.,.,.,10
CCCCN(C)CCNC(=O)c1cc2c(-c3cccc(OC)c3)nn(C)c2s1,/,/,/,/,.,/
O=C(COc1cccc(-n2cnnn2)c1)Nc1ccccc1,.,.,.,.,.,.
CCOc1ccc(S(=O)(=O)Nc2ccc(O)c(Sc3ncn[nH]3)c2)cc1,.,.,.,.,.,29
Cc1ccc(S(=O)(=O)NCCn2cnc([N+](=O)[O-])n2)cc1,/,/,/,/,.,/
c1ccc(CNC2=NCCC2)nc1,.,.,.,.,.,.
CCCN(CC(=O)Nc1ccccc1C)C(=O)c1ccc2ccccc2n1,/,/,/,/,.,/
SMILES,FXIa inh 1536,KLK5 inh,thrombin 1536,FXIIa inh 1536,Platelet DG rel,Wee1 stabilizer
O=C(NCc1ccc(F)cc1)C1CCC(=O)N1C1CCCCC1 (stereo not drawn),.,.,.,.,.,10
Oc1ccc(C2Nc3cccc4cccc(c34)N2)c(O)c1,.,57,67,.,.,.
CCOC(=O)C(=CNc1ccc(Oc2cccnc2)nc1)C(=O)OCC,.,.,.,.,.,9.9
CCCCNC(=O)C1C2C=CC3(CN(Cc4ccc(C)cc4)C(=O)C13)O2 (stereo not drawn),.,.,.,.,.,.
Cc1ccc2c(c1)C(O)(CC(=O)c1ccc3c(c1)OCO3)C(=O)N2 (stereo not drawn),.,.,.,.,.,.
O=C(OCc1cc(Cl)ccc1OC(F)F)c1ccc([N+](=O)[O-])o1,/,/,/,/,.,/
Cc1onc(-c2ccccc2)c1-c1csc(N/N=C/c2ccccc2Cl)n1,.,.,.,.,/,.
CCOC(=O)C(C)On1c(-c2ccccc2)nc2ccc([N+](=O)[O-])cc21 (stereo not drawn),.,.,.,.,.,.
Cc1ccc2nc(-c3ccc(N)cc3)sc2c1,.,.,.,.,.,.
C(=C\c1ccccc1)/CSc1ccccn1,.,.,.,.,.,9.2
Cc1ccc(-c2cnn(-c3ccccc3)c2N)cc1,/,/,/,/,52.3,/
Cc1ccnc(NC(=O)COc2ccc3c(c2)CCC3)c1,/,/,/,/,.,/
COc1cc2ccccc2cc1C(=O)Nc1nccs1,/,/,/,/,.,/
CCCn1ncc2c(Nc3ccc(C)c(C)c3)ncnc21,/,/,/,/,.,/
CCSc1ccc(-c2ccc(C)cc2)nn1,.,.,.,.,.,.
O=C(Nc1ccc(-c2nc3ccccc3o2)cc1)c1cccnc1,.,.,.,.,/,11
O=[N+]([O-])c1cccc(-c2noc(-c3ccco3)n2)c1,.,.,.,.,.,8.9
CS(=O)(=O)Nc1cccc(C(=O)CC2(O)C(=O)Nc3ccc(Br)cc32)c1 (stereo not drawn),.,73.3,59.7,.,.,.
Cc1ccc(CSCC(=O)N(C)CC(=O)Nc2ccc(Cl)c(Cl)c2)cc1,/,/,/,/,.,/
CCn1cc(CNC(=O)c2cc(COc3ccc(F)cc3Cl)on2)cn1,.,.,.,.,.,.
Cc1ccc(S(=O)(=O)CCC(=O)N2CCN(c3ccc(Cl)cc3)CC2)cc1,.,.,.,.,.,.
COc1ccc(/C=C2\SC(=S)N(CC(=O)OCC(=O)Nc3ccc(C)cc3Cl)C2=O)cc1,.,.,.,.,.,.
COc1ccc(C2=NCCn3cccc32)c(OC)c1,.,41,.,.,.,.
COc1ccc(C2c3cc(OC)c(OC)cc3CCN2S(C)(=O)=O)cc1OC (stereo not drawn),.,.,.,46,.,.
Cc1ccc(CNC(=O)c2cc3c(-c4ccc(Cl)cc4)nn(C)c3s2)o1,.,.,.,.,.,9.6
SMILES,FXIa inh 1536,KLK5 inh,thrombin 1536,FXIIa inh 1536,Platelet DG rel,Wee1 stabilizer
CC1(C)C2CCC(C2)C1C/C=N/NC(N)=S (stereo not drawn),.,.,.,.,.,.
COC(=O)CS(=O)(=O)c1ccc2c(c1)CC(=O)N2,.,.,.,.,64,.
CC1CC(C)CN(C(=O)c2ccc(-c3ccc([N+](=O)[O-])cc3)o2)C1 (stereo not drawn),/,/,/,/,.,/
COc1ccc(Nc2cc3n(c(=O)n2)CCc2cc(OC)c(OC)cc2-3)cc1,/,/,/,/,61.2,/
CCOC(=O)CSc1n[nH]c(NC(=O)c2cccc(C(F)(F)F)c2)n1,.,.,78,.,.,.
O=C(Nc1ccccc1)c1ccn[nH]1,.,.,.,.,.,.
Cc1sc(NC(=O)CN(C)C2CCCCC2)nc1-c1ccc2c(c1)CCN2S(=O)(=O)c1ccccc1,.,43,.,.,.,.
O=C(/C=C/c1ccccc1Cl)Nc1ccccc1,.,.,.,.,.,9.3
NS(=O)(=O)c1cc2c(cc1C(F)(F)F)NC(Cc1ccccc1)NS2(=O)=O (stereo not drawn),.,.,.,.,.,10
O=C(Nc1ccccc1)Nc1cccc(C(F)(F)F)c1,.,.,/,.,.,.
CCOC(=O)N1CCN(C(=O)c2ccc(OCC)cc2)CC1,.,.,.,.,.,.
